Measurements as given in ChEMBL document CHEMBL1687936, “Radiosynthesis and biological evaluation of L- and D-S-(3-[18F]fluoropropyl)homocysteine for tumor imaging using positron emission tomography” (J Med Chem, 2011).

Tests used:
HT-29 = assay: Drug uptake in human HT-29 cells in presence of amino acid transport system A inhibitor MeAIB; format: ADME, cell-based
Method in brief: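 Cells were prepared as for the uptake assay and preincubated at 37 °C with inhibitor at 12.5 mmol/L in PBS; controls received PBS. 0.37 MBq [18F]tracer was added and incubated 30 min at 37 °C. Cells were washed cold, lysed and γ-counted. Uptake is given as % of the control group, n = 3.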

Spleen [1] = assay: Biodistribution in spleen of BALB/c nude mouse xenografted with human A375 cells at 0.8 to 1 MBq, iv after 15 mins by gamma-counter; format: ADME, organism-based, A-375; conditions: in vivo, 0.25 h
Method in brief: (§1)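 Female Balb/c nude mice with s.c. A375 flank tumors, studied 26 days after tumor induction. Tracer 0.8-1 MBq in 100 μL saline given i.v. Groups of n = 5 killed at 15, 30, 60 and 120 min. Organs weighed and counted in a γ-counter against dilutions of the injected dose. Values are % ID/g wet tissue, mean ± SD.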

Spleen [2] = assay: Biodistribution in spleen of BALB/c nude mouse xenografted with human A375 cells at 0.8 to 1 MBq, iv after 60 mins by gamma-counter; format: ADME, organism-based, A-375; conditions: in vivo, 1 h; method in brief: as §1
Kidney [3] = assay: Biodistribution in kidney of BALB/c nude mouse xenografted with human A375 cells at 0.8 to 1 MBq, iv after 15 mins by gamma-counter; format: ADME, organism-based, A-375; conditions: in vivo, 0.25 h; method in brief: as §1
Kidney [4] = assay: Biodistribution in kidney of BALB/c nude mouse xenografted with human A375 cells at 0.8 to 1 MBq, iv after 30 mins by gamma-counter; format: ADME, organism-based, A-375; conditions: in vivo, 0.5 h; method in brief: as §1
Kidney [5] = assay: Biodistribution in kidney of BALB/c nude mouse xenografted with human A375 cells at 0.8 to 1 MBq, iv after 60 mins by gamma-counter; format: ADME, organism-based, A-375; conditions: in vivo, 1 h; method in brief: as §1
Kidney [6] = assay: Biodistribution in kidney of BALB/c nude mouse xenografted with human A375 cells at 0.8 to 1 MBq, iv after 120 mins by gamma-counter; format: ADME, organism-based, A-375; conditions: in vivo, 2 h; method in brief: as §1
Muscle tissue [7] = assay: Biodistribution in muscle of BALB/c nude mouse xenografted with human A375 cells at 0.8 to 1 MBq, iv after 15 mins by gamma-counter; format: ADME, organism-based, A-375; conditions: in vivo, 0.25 h; method in brief: as §1
Muscle tissue [8] = assay: Biodistribution in muscle of BALB/c nude mouse xenografted with human A375 cells at 0.8 to 1 MBq, iv after 60 mins by gamma-counter; format: ADME, organism-based, A-375; conditions: in vivo, 1 h; method in brief: as §1
Muscle tissue [9] = assay: Biodistribution in muscle of BALB/c nude mouse xenografted with human A375 cells at 0.8 to 1 MBq, iv after 120 mins by gamma-counter; format: ADME, organism-based, A-375; conditions: in vivo, 2 h; method in brief: as §1
Bone [10] = assay: Biodistribution in bone of BALB/c nude mouse xenografted with human A375 cells at 0.8 to 1 MBq, iv after 30 mins by gamma-counter; format: ADME, organism-based, Bone element, A-375; conditions: in vivo, 0.5 h; method in brief: as §1
Bone [11] = assay: Biodistribution in bone of BALB/c nude mouse xenografted with human A375 cells at 0.8 to 1 MBq, iv after 120 mins by gamma-counter; format: ADME, organism-based, Bone element, A-375; conditions: in vivo, 2 h; method in brief: as §1
Lung [12] = assay: Biodistribution in lungs of BALB/c nude mouse xenografted with human A375 cells at 0.8 to 1 MBq, iv after 15 mins by gamma-counter; format: ADME, organism-based, A-375; conditions: in vivo, 0.25 h; method in brief: as §1
Lung [13] = assay: Biodistribution in lungs of BALB/c nude mouse xenografted with human A375 cells at 0.8 to 1 MBq, iv after 30 mins by gamma-counter; format: ADME, organism-based, A-375; conditions: in vivo, 0.5 h; method in brief: as §1
Lung [14] = assay: Biodistribution in lungs of BALB/c nude mouse xenografted with human A375 cells at 0.8 to 1 MBq, iv after 60 mins by gamma-counter; format: ADME, organism-based, A-375; conditions: in vivo, 1 h; method in brief: as §1
Heart [15] = assay: Biodistribution in heart of BALB/c nude mouse xenografted with human A375 cells at 0.8 to 1 MBq, iv after 30 mins by gamma-counter; format: ADME, organism-based, A-375; conditions: in vivo, 0.5 h; method in brief: as §1
Heart [16] = assay: Biodistribution in heart of BALB/c nude mouse xenografted with human A375 cells at 0.8 to 1 MBq, iv after 60 mins by gamma-counter; format: ADME, organism-based, A-375; conditions: in vivo, 1 h; method in brief: as §1
Brain [17] = assay: Biodistribution in brain of BALB/c nude mouse xenografted with human A375 cells at 0.8 to 1 MBq, iv after 15 mins by gamma-counter; format: ADME, organism-based, A-375; conditions: in vivo, 0.25 h; method in brief: as §1
Brain [18] = assay: Biodistribution in brain of BALB/c nude mouse xenografted with human A375 cells at 0.8 to 1 MBq, iv after 30 mins by gamma-counter; format: ADME, organism-based, A-375; conditions: in vivo, 0.5 h; method in brief: as §1
Brain [19] = assay: Biodistribution in brain of BALB/c nude mouse xenografted with human A375 cells at 0.8 to 1 MBq, iv after 120 mins by gamma-counter; format: ADME, organism-based, A-375; conditions: in vivo, 2 h; method in brief: as §1
Pancreas [20] = assay: Biodistribution in pancreas of BALB/c nude mouse xenografted with human A375 cells at 0.8 to 1 MBq, iv after 30 mins by gamma-counter; format: ADME, organism-based, A-375; conditions: in vivo, 0.5 h; method in brief: as §1
Pancreas [21] = assay: Biodistribution in pancreas of BALB/c nude mouse xenografted with human A375 cells at 0.8 to 1 MBq, iv after 120 mins by gamma-counter; format: ADME, organism-based, A-375; conditions: in vivo, 2 h; method in brief: as §1
Blood [22] = assay: Biodistribution in blood of BALB/c nude mouse xenografted with human A375 cells at 0.8 to 1 MBq, iv after 15 mins by gamma-counter; format: ADME, organism-based, A-375; conditions: in vivo, 0.25 h; method in brief: as §1
Blood [23] = assay: Biodistribution in blood of BALB/c nude mouse xenografted with human A375 cells at 0.8 to 1 MBq, iv after 120 mins by gamma-counter; format: ADME, organism-based, A-375; conditions: in vivo, 2 h; method in brief: as §1
[24] = Biodistribution in tumor of BALB/c nude mouse xenografted with human A375 cells at 0.8 to 1 MBq, iv after 60 mins by gamma-counter; format: ADME, organism-based, Neoplasm, A-375; conditions: in vivo, 1 h; method in brief: as §1
[25] = Biodistribution in tumor of BALB/c nude mouse xenografted with human A375 cells at 0.8 to 1 MBq, iv after 120 mins by gamma-counter; format: ADME, organism-based, Neoplasm, A-375; conditions: in vivo, 2 h; method in brief: as §1
[26] = Metabolic stability in human A375 cells xenografted in BALB/c nude mouse assessed as radioactivity after 0.25 to 2 hrs by HPLC analysis; format: ADME, cell-based, A-375; conditions: in vivo
Method in brief: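 A375-tumored Balb/c nude mice received 18-20 MBq tracer iv. Plasma and urine were spiked with unlabeled FPHCys and KF and injected directly; tissues were sonicated in saline with carrier and centrifuged at 6000g. Radio-HPLC on C18 with methanol/phosphate buffer pH 6 gave intact fraction as authentic peak over total activity, at 0.25, 1 and 2 h.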

Kidney [27] = assay: Biodistribution in kidney of BALB/c nude mouse xenografted with human A375 cells after 60 mins by PET/CT imaging; format: ADME, organism-based, A-375; conditions: in vivo, 1 h
Method in brief: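 Female Balb/c nude mice with A375 tumors (1×10^6 cells in Ca/Mg-free PBS injected s.c. in left flank at 6 weeks old). Mice under isoflurane in oxygen. 10 min CT scan, then 18-20 MBq tracer in 100 μL saline given i.v. with a 2 h PET acquisition. Coronal images at 60 min postinjection; n = 3.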

Plasma = assay: Drug level in plasma of BALB/c nude mouse xenografted with human A375 cells assessed as radioactivity in protein fractions after 0.25 to 2 hrs; format: ADME, cell-free, A-375; conditions: in vivo
Method in brief: (§2)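 Female Balb/c nude mice bore subcutaneous A375 flank tumors and received 18-20 MBq tracer iv. Plasma or tissue was sonicated in 10% TCA with unlabeled FPHCys and KF, then centrifuged at 6000g; the pellet was re-extracted twice. Protein-bound fraction is pellet versus supernatant radioactivity, sampled at 0.25, 1 and 2 h.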

Pancreas [28] = assay: Drug level in pancreas extract of BALB/c nude mouse xenografted with human A375 cells assessed as radioactivity in protein fraction after 0.25 to 2 hrs; format: ADME, tissue-based, A-375; conditions: in vivo; method in brief: as §2
[29] = Drug level in tumor extract of BALB/c nude mouse xenografted with human A375 cells assessed as radioactivity in protein fraction after 0.25 to 2 hrs; format: ADME, Neoplasm, A-375; conditions: in vivo; method in brief: as §2

For Cl.N[C@@H](CCSCCC[18F])C(=O)O, the Drug uptake (HT-29) was “Active”, the Drug uptake (Spleen [1]) was 5.05 % ID/g and the Drug uptake (Spleen [2]) was 2.11 % ID/g. For the same compound, the Drug uptake (Kidney [3]) was 15.4 % ID/g, the Drug uptake (Kidney [4]) was 12.6 % ID/g and the Drug uptake (Kidney [5]) was 5.96 % ID/g. The Drug uptake (Kidney [6]) was 3.92 % ID/g, the Drug uptake (Muscle tissue [7]) was 4.12 % ID/g and the Drug uptake (Muscle tissue [8]) was 2.52 % ID/g. For the same compound, the Drug uptake (Muscle tissue [9]) was 1.52 % ID/g, the Drug uptake (Bone [10]) was 3.5 % ID/g and the Drug uptake (Bone [11]) was 1.69 % ID/g. For the same compound, the Drug uptake (Lung [12]) was 5.21 % ID/g, the Drug uptake (Lung [13]) was 5.07 % ID/g and the Drug uptake (Lung [14]) was 2.62 % ID/g. The Drug uptake (Heart [15]) was 4.2 % ID/g, the Drug uptake (Heart [16]) was 2.32 % ID/g and the Drug uptake (Brain [17]) was 3.13 % ID/g. The Drug uptake (Brain [18]) was 2.57 % ID/g, the Drug uptake (Brain [19]) was 2.57 % ID/g and the Drug uptake (Pancreas [20]) was 12.3 % ID/g. For the same compound, the Drug uptake (Pancreas [21]) was 3.77 % ID/g, the Drug uptake (Blood [22]) was 5.17 % ID/g and the Drug uptake (Blood [23]) was 1.38 % ID/g. It also gave a Drug uptake [24] of 5.64 % ID/g, a Drug uptake [25] of 4.4 % ID/g and a Stability [26] of 82%. The Drug uptake (Kidney [27]) was “Active”, the Drug uptake (Plasma) was 1% and the Drug uptake (Pancreas [28]) was 1%. It also gave a Drug uptake [29] of 1%.
For Cl.N[C@H](CCSCCC[18F])C(=O)O, the Drug uptake (HT-29) was “Active”, the Drug uptake (Spleen [1]) was 4.24 % ID/g and the Drug uptake (Spleen [2]) was 0.95 % ID/g. For the same compound, the Drug uptake (Kidney [3]) was 12.2 % ID/g, the Drug uptake (Kidney [4]) was 6.49 % ID/g and the Drug uptake (Kidney [5]) was 2.75 % ID/g. It also gave a Drug uptake (Kidney [6]) of 1.04 % ID/g, a Drug uptake (Muscle tissue [7]) of 2.12 % ID/g and a Drug uptake (Muscle tissue [8]) of 1.44 % ID/g. It also gave a Drug uptake (Muscle tissue [9]) of 0.63 % ID/g, a Drug uptake (Bone [10]) of 2.29 % ID/g and a Drug uptake (Bone [11]) of 1.05 % ID/g. It also gave a Drug uptake (Lung [12]) of 4.11 % ID/g, a Drug uptake (Lung [13]) of 2.84 % ID/g and a Drug uptake (Lung [14]) of 1.55 % ID/g. For the same compound, the Drug uptake (Heart [15]) was 3.05 % ID/g, the Drug uptake (Heart [16]) was 1.16 % ID/g and the Drug uptake (Brain [17]) was 1.53 % ID/g. It also gave a Drug uptake (Brain [18]) of 1.56 % ID/g, a Drug uptake (Brain [19]) of 0.25 % ID/g and a Drug uptake (Pancreas [20]) of 19.6 % ID/g. It also gave a Drug uptake (Pancreas [21]) of 1.43 % ID/g, a Drug uptake (Blood [22]) of 3.51 % ID/g and a Drug uptake (Blood [23]) of 0.89 % ID/g. The Drug uptake [24] was 3.91 % ID/g, the Drug uptake [25] was 1.68 % ID/g and the Stability [26] was 82%. The Drug uptake (Kidney [27]) was “Active”, the Drug uptake (Plasma) was 1% and the Drug uptake (Pancreas [28]) was 1%. It also gave a Drug uptake [29] of 1%.
